Redox H2O2 prof: compounds producing H2O2 with reducing agent – biochemical, NIH compound library profiling, artefact control for MLSCN library redox annotation, primary screen. DTT-dependent redox cycling H2O2, phenol red/HRP absorbance; 100% = 100 µM peroxide control, 0% = buffer. activation, % at 10 µM. 0.03% of 200,000 active. AID 878;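 active means activation of at least 50% relative to the plate's high and low controls in the primary single-dose screen; inactive means activation below 50%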;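 further: compound incubated with DTT at 0.8 mM final as the reducing agent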
Cl transport mod: modulators of human KCC2 chloride dependent transport | B-score of Tl+ flux slope (higher = more flux/activation; lower = inhibition) at 10 µM | 2.2% of 190,000 active | KCC2 cells, thallium flux FluoZin-2 fluorescence | AID 1456;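 active means thallium flux slope and its plate-corrected score both differing from the plate sample mean at a set confidence after two filtering rounds, in either direction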;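 further: slope of fluorescence scaled to starting intensity during 10 to 20 s after thallium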
MT stabilizer: stabilizes microtubules in HeLa cells | 0.83% of 200,000 active | HeLa tubulin immunostaining HCS, 24 h; share of cells brighter than vehicle mean+2SD | % tubulin-high responders, % at 10 µM;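 active means plate Z-score above 3 for both tubulin-high and condensed-nucleus cell shares, with cell loss under 80%, at 10 µM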;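 further: anti alpha tubulin signal scored within the nucleus-defined area of each cell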
bCat nuc transl: alters nuclear translocation of beta-catenin in HeLa cells; immunofluorescence imaging; 0.3% of 190,000 active; AID 1665; nuclear translocation activity, % at 5 µM;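 active means nuclear translocation activity above 50% at 5 µM, with a well cell count of 50 or more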;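 further: per-cell ratio of nuclear to cytoplasmic median beta-catenin stain intensity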
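System: HeLa cells, endogenous beta-catenin; compound dosing: 5 µM primary single dose, 0.1% DMSO, 0.02–20 µM confirmation series; incubation: 24 h compound exposure at 37°C, 5% CO2; signal: beta-catenin immunofluorescence imaging with DAPI; evaluation: % activation, nuclear-to-cytoplasmic median beta-catenin signal ratio per cell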
ROMK primary: modulates human ROMK potassium channel activity | P48048 | Tet-inducible ROMK, thallium flux fluorescence; actives lie on both sides | B-score at 10 µM | 2% of 130,000 active;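 active means signal ratio slope over the read window, or its plate-corrected B-score, at least 3 SD from the plate mean, either direction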;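 further: B-score of the F/F0 ratio slope over 7 to 12 s after thallium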
Of the large screens only hits and unclear results are named; the others gave an inactive call. The list is not random: actives were taken first. Their share in the collection is about 3.7%.

C/C(=C/C(=O)Nc1cccc(F)c1)N1CCCC1	none (no result: ROMK primary)
Cc1cc(C)c2nc(Cl)c(CN(Cc3ccco3)C(=O)Nc3ccccc3C)cc2c1	MT stabilizer 21 (no result: Cl transport mod, ROMK primary)
O=C(NNC(=O)c1sccc1-n1cccc1)c1ccc(Cl)cc1	Cl transport mod 15 (no result: ROMK primary)
Cc1cccnc1NC(=O)c1csnn1	none (no result: Redox H2O2 prof, MT stabilizer)
CCN(Cc1ccccc1)C(=O)COC(=O)Cn1cnc2ccccc21	none
CCOc1ccc(C(=O)Nc2cc(S(=O)(=O)Nc3ccccc3Cl)ccc2N2CCOCC2)cc1	none
CN(C)S(=O)(=O)c1cccc(NC(=S)Nc2ccc(Cl)cc2Cl)c1	Cl transport mod 5.45
CCOC(=O)c1c(NC(=S)NC)sc2c1CC(C)(C)SC2	Cl transport mod 37 (no result: ROMK primary)
CCn1c2ccccc2c2cc(NC(=O)CSc3nnc(-c4ccccc4)o3)ccc21	MT stabilizer 16.3
COc1cc(C(=O)Nc2ccc(N(C)C)cc2)cc(OC)c1OC	MT stabilizer 25.7 (no result: Cl transport mod)
CC1CCCC(NC(=S)NC(=O)c2cncc(Br)c2)C1C (configuration not stated)	Cl transport mod 51
CC(=O)NC1=C(C#N)C(c2ccccc2)c2c(ccc3ccccc23)O1 (configuration not stated)	MT stabilizer 43, bCat nuc transl 58
CCCCC(=O)NC(=S)Nc1nnn(CCC)n1	none (no result: ROMK primary)
O=C1/C(=C\c2cccnc2)CCc2ccccc21	none
COc1ccc(N/C=C/C(=O)c2sc(-c3ccccc3)nc2C)cc1	MT stabilizer 52 (no result: bCat nuc transl, ROMK primary)
O=C(COc1ncnc2ccccc12)NCC1CCCO1 (configuration not stated)	none
CCC(=O)NC(c1ccc(OC)cc1)c1c(O)ccc2ccccc12 (configuration not stated)	MT stabilizer 18
c1ccc(-c2nnc(-c3ccccc3)c(-c3c[nH]c4ccccc34)n2)cc1	none (no result: ROMK primary)
CCOC(=O)c1cc(-c2c(Cl)cccc2Cl)no1	none (no result: Redox H2O2 prof, MT stabilizer, ROMK primary)
CCn1c(SCC(=O)O)nnc1-c1cccnc1	none
CCNC(=S)NNC(=O)c1ccc(OC)cc1	none
CCc1ccc(S(=O)(=O)NCc2csc(-c3ccccc3)n2)s1	Cl transport mod -4.9 (no result: ROMK primary)
Cc1ccc(NC(=O)C(C)N=C2NS(=O)(=O)c3ccccc32)cc1F (configuration not stated)	none (no result: Redox H2O2 prof, MT stabilizer, ROMK primary)
CCSc1nnc(NC(=O)c2cc(C)nc3ccccc23)s1	none (no result: ROMK primary)
Cc1c(C(=O)NC(=S)NCC(C)C)oc2ccccc12	none
O=c1c2cc(Br)ccc2nc(-c2cccc(C(F)(F)F)c2)n1O	Cl transport mod 24, ROMK primary 3.7
COc1cccc(-c2nc(CS(=O)(=O)CC(=O)NCCCN3CCc4ccccc4C3)c(C)o2)c1	Cl transport mod -3.9 (no result: ROMK primary)
COc1ccc2nc3oc(C(=O)N4CCN(c5cccc(C(F)(F)F)c5)CC4)cc3cc2c1	MT stabilizer 13 (no result: Cl transport mod)
O=C(CCC(=O)Nc1ccccc1)NNC(=O)COc1ccccc1	none
COc1cc(CCC(=O)Nc2ccc(S(=O)(=O)NC3=NCCCCC3)cc2)cc(OC)c1OC	none
COc1ccc(OCC(=O)NNC(=O)C(=O)Nc2ccc(C)cc2)cc1	Cl transport mod 22 (no result: bCat nuc transl)
COc1cccc(/C=N/NC(=O)c2csc(-n3nc(C)cc3C(F)(F)F)n2)c1	MT stabilizer 43 (no result: ROMK primary)
COc1ccc2[nH]c3c(c2c1)CCNC3C1CC=C(C)CC1 (configuration not stated)	MT stabilizer 9.3, bCat nuc transl 51
COc1ccc(C(=S)N2CCOCC2)cc1OS(=O)(=O)c1ccccc1[N+](=O)[O-]	none
O=C(N/N=C/c1c[nH]c2ccc(Br)cc12)c1ccc2c(c1)OCO2	MT stabilizer 44, bCat nuc transl 73
CC1CCc2sc(C(=O)NN=C3CCC(c4ccccc4)CC3)cc2C1 (configuration not stated)	none
COc1ccc2c(c1)C1C=CCC1C(c1cc3c(cc1Br)OCO3)N2 (configuration not stated)	MT stabilizer 38 (no result: bCat nuc transl, ROMK primary)
COc1ccc(NC(=O)C(=O)NNC(=O)c2cccs2)cc1	Cl transport mod 12 (no result: ROMK primary)
O=C(Cn1cc(C(=O)C(F)(F)F)c2cc(Br)ccc21)N1CCOCC1	none
CCOC(=O)C1CCCN(CC(=O)NC2=Nc3ccccc3N=C(C)C2c2ccccc2)C1 (configuration not stated)	ROMK primary -2.1
Cc1ccc(-c2nc3ccccc3o2)cc1NC(=S)NC(=O)c1cccs1	none (no result: ROMK primary)
COc1ccc(-c2nc(-c3cccc(C)c3)nc(N3CCN(C)CC3)c2C#N)cc1	MT stabilizer 39 (no result: Cl transport mod)
COc1cc(NC(=S)NC(=O)c2c(OC)cccc2OC)ccc1NC(=O)c1cccs1	MT stabilizer 21 (no result: ROMK primary)
NC(=O)c1ccc2c(c1)OCCO2	Cl transport mod -3.2 (no result: bCat nuc transl)
CC(C)(C)NC(=O)c1nn(Cc2ccccc2)c(=O)c2ccccc12	none
CCNC(=O)COc1ncnc2scc(-c3ccc(F)cc3)c12	none
COc1ccc(/C=C2\SC(=O)NC2=S)cc1OC	Cl transport mod 12 (no result: ROMK primary)
O=[N+]([O-])c1ccc(N2CCN(S(=O)(=O)c3ccc4ccccc4c3)CC2)cc1NCC1CCCO1 (configuration not stated)	none
Cn1c(=O)c2c(ncn2CC(=O)OCC(=O)Nc2cc(Cl)ccc2Cl)n(C)c1=O	none
O=C(Cn1cnc2c(nnn2-c2ccccc2)c1=O)N1CCCc2ccccc21	none (no result: ROMK primary)
Cc1ccc2oc(-c3cccc(NC(=S)NC(=O)/C=C/c4ccco4)c3)nc2c1	MT stabilizer 37
Nc1[nH]nc2c1NN(c1ccc(Cl)cc1Cl)N2	none
COc1ccc(-c2nc(-c3ccccc3)nc(N3CCN(C)CC3)c2C#N)cc1	none (no result: bCat nuc transl, ROMK primary)
Cn1cc(CN2CCN(c3ncccn3)CC2)c(-c2cccc(Cl)c2)n1	none
COC(=O)CCCCCN1C(=O)/C(=C\c2ccncc2)SC1=S	none (no result: Redox H2O2 prof, Cl transport mod, MT stabilizer, ROMK primary)
O=C(CCl)Nc1cccc(S(=O)(=O)N2CCCCCC2)c1	MT stabilizer 12.9 (no result: ROMK primary)
Cc1ccc2oc(-c3cccc(NC(=S)NC(=O)c4cccs4)c3)nc2c1	Cl transport mod 7.7 (no result: ROMK primary)
O=C1CCCC(=O)C1=C1SCCCS1	none (no result: ROMK primary)
Cc1c(-c2ccccc2)sc2nc[nH]c(=S)c12	Cl transport mod 90, ROMK primary 4.9
COCCCN(C(C)=O)c1nc(-c2ccc(OC)cc2)cs1	MT stabilizer 23 (no result: Cl transport mod, ROMK primary)
Cc1cc(C)nc(NC(=O)Cc2ccc(Br)cc2)n1	none
CCOC(=O)c1cnc(SC)nc1Oc1cccc(NS(=O)(=O)c2ccc(Cl)cc2)c1	MT stabilizer 32 (no result: Cl transport mod, ROMK primary)
O=C1C(c2cc(=O)c3ccccc3[nH]2)=C(O)c2ccccc21	none (no result: ROMK primary)
CC(=O)c1ccc(N=C2SCCCN2C(=O)C2CCCC2)cc1	none
CCCN(CCC)S(=O)(=O)c1ccc(C(=O)Nc2nnc(-c3cccc(OC)c3)o2)cc1	Cl transport mod 15
CCOc1ccccc1NC(=O)CSc1nnc(-c2cnccn2)n1C	none (no result: ROMK primary)
Cc1cccc(NC(=S)N/C(=N/S(=O)(=O)c2ccccc2)c2ccccc2)c1	Cl transport mod 3.54

Source: PubChem
